Our source for the logD values is ChEMBL document CHEMBL1208790, “Exploration of a new series of CCR5 antagonists: multi-dimensional optimization of a sub-series containing N-substituted pyrazoles” (Bioorg Med Chem Lett, 2010).

A short description of this data set: Lipophilicity, log D of the compound at pH 7 by shake flask method. Format: physicochemical. Conditions: buffer. The method, boiled down:
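High-throughput shake-flask log D determination at pH 7.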

As to `Cc1ncnc(C)c1C(=O)N1C[C@H]2CN(CC[C@H](NC(=O)C3CCCC3)c3ccccc3)C[C@H]2C1`, the logD worked out at 1.37.

For the compound `Cc1nn(-c2ccccc2)c(C)c1C(=O)N1C[C@H]2CN(CC[C@H](NC(=O)C3CCCC3)c3ccccc3)C[C@H]2C1`, the logD was 2.92.

As for `Cc1ccnc(C)c1C(=O)N1C[C@H]2CN(CC[C@H](NC(=O)C3CCCC3)c3ccccc3)C[C@H]2C1`, the logD worked out at 1.9.

`Cc1cc(C#N)nc(C)c1C(=O)N1C[C@H]2CN(CC[C@H](NC(=O)C3CCCC3)c3ccccc3)C[C@H]2C1` displayed a logD of 1.89.

By logD is commonly meant lipophilicity at a set pH, counting ionised and neutral species.
